One block for each compound: values may come before it.
Key:
BCL-XL = BCL-XL (Homo sapiens, UniProt Q07817); assay: Western blot of BCL-XL protein levels in MOLT-4 cells; type: cell-based; conditions: 100 nM, 16 h, Western blot (Figure 3)
Outline: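 MOLT-4 cells were treated for 16 h with test compound (100 nM for VHL-based, 50 nM for CRBN-based, or a concentration series for DC50). Other runs used 100 nM over a time course, or 16 h exposure followed by washout into drug-free medium. Some cells were pretreated 2 h with 10 μM pomalidomide or 1 μM MG-132. Immunoblot bands were normalized to β-actin and expressed as % remaining versus vehicle.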

MOLT-4 T-ALL cells = assay: MOLT-4 cell viability assay; type: cell-based, human

Sequence of BCL-XL (Q07817 whole entry): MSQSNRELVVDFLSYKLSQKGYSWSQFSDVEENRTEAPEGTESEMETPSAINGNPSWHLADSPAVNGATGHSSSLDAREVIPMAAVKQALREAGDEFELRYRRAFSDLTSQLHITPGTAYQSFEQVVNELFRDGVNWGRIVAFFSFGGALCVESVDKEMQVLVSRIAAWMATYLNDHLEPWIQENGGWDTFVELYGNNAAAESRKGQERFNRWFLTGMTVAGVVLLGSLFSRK

- BCL-XL degradation in MOLT-4 cells at 100 nM (BCL-XL): weak BCL-XL degradation
Compound: Cc1ncsc1-c1ccc([C@H](C)NC(=O)[C@@H]2C[C@@H](O)CN2C(=O)[C@@H](NC(=O)CCCCCC(=O)N(C)CC[C@H](CSc2ccccc2)Nc2ccc(S(=O)(=O)NC(=O)c3ccc(N4CCN(CC5=C(c6ccc(Cl)cc6)CCC(C)(C)C5)CC4)cc3)cc2S(=O)(=O)C(F)(F)F)C(C)(C)C)cc1 [Compound 5, N^1-((R)-3-((4-(N-(4-(4-((4’-Chloro-4,4-dimethyl-3,4,5,6-tetrahydro-[1,1’-biphenyl]-2-yl)methyl)piperazin-1-yl)benzoyl)sulfamoyl)-2-((trifluoromethyl)sulfonyl)phenyl)amino)-4-(phenylthio)butyl)-N^7-((S)-1-((2S,4R)-4-hydroxy-2-(((S)-1-(4-(4-methylthiazol-5-yl)phenyl)ethyl)carbamoyl)pyrrolidin-1-yl)-3,3-dimethyl-1-oxobutan-2-yl)-N^1-methylheptanediamide]

Compound: (2S,4R)-1-((S)-2-(2-(2-(4-((R)-3-((4-(N-(4-(4-((4’-Chloro-4,4-dimethyl-3,4,5,6-tetrahydro-[1,1’-biphenyl]-2-yl)methyl)piperazin-1-yl)benzoyl)sulfamoyl)-2-((trifluoromethyl)sulfonyl)phenyl)amino)-4-(phenylthio)butyl)piperazin-1-yl)ethoxy)acetamido)-3,3-dimethylbutanoyl)-4-hydroxy-N-((S)-1-(4-(4-methylthiazol-5-yl)phenyl)ethyl)pyrrolidine-2-carboxamide [Compound 4a]
- IC50 (MOLT-4 T-ALL cells; read-out: IC50, reduction of MOLT-4 cell viability, MOLT-4 cells, 48 h treatment, means of at least three independent experiments (Tables 1-4)): 151 nM

Compound: CC1(C)CCC(c2ccc(Cl)cc2)=C(CN2CCN(c3ccc(C(=O)NS(=O)(=O)c4ccc(N[C@H](CCN5CCN(C(=S)NCCOCCOCCNc6cccc7c6C(=O)N([C@@H]6CCC(=O)NC6=O)C7=O)CC5)CSc5ccccc5)c(S(=O)(=O)C(F)(F)F)c4)cc3)CC2)C1 (racemic) [Compound 11b, 4-(4-((2-(4-Chlorophenyl)-5,5-dimethylcyclohex-1-enyl)methyl)piperazin-1-yl)-N-(4-((2R)-4-(4-(2-(2-(2-(2-(2,6-dioxopiperidin-3-yl)-1,3-dioxoisoindolin-4-ylamino)ethoxy)ethoxy)ethylcarbamothioyl)piperazin-1-yl)-1-(phenylthio)butan-2-ylamino)-3-(trifluoromethylsulfonyl)phenylsulfonyl)benzamide]
- fold decrease in potency compared to 11a (MOLT-4 T-ALL cells; MOLT-4, versus 11a): ~ 6 fold

Compound: Cc1ncsc1-c1ccc([C@H](C)NC(=O)[C@@H]2C[C@@H](O)CN2C(=O)[C@@H](NC(=O)CCOCCC(=O)N2CCN(CC[C@H](CSc3ccccc3)Nc3ccc(S(=O)(=O)NC(=O)c4ccc(N5CCN(CC6=C(c7ccc(Cl)cc7)CCC(C)(C)C6)CC5)cc4)cc3S(=O)(=O)C(F)(F)F)CC2)C(C)(C)C)cc1 [Compound 3a, (2S,4R)-1-((S)-2-(3-(3-(4-((R)-3-((4-(N-(4-(4-((4’-Chloro-4,4-dimethyl-3,4,5,6-tetrahydro-[1,1’-biphenyl]-2-yl)methyl)piperazin-1-yl)benzoyl)sulfamoyl)-2-((trifluoromethyl)sulfonyl)phenyl)amino)-4-(phenylthio)butyl)piperazin-1-yl)-3-oxopropoxy)propanamido)-3,3-dimethylbutanoyl)-4-hydroxy-N-((S)-1-(4-(4-methylthiazol-5-yl)phenyl)ethyl)pyrrolidine-2-carboxamide]
- times less potent than 1e in MOLT-4 cell viability (MOLT-4 T-ALL cells; MOLT-4, versus 1e): ~ 4 times

— publication PMC7433031 (European journal of medicinal chemistry, 2020)
